core dimer inh: blocks dimerization of HCV core protein | TR-FRET GST/Flag-core106 dimerization, 1536-well | inhibition, % at 5 µM | 300,000 compounds, 0.33% hits | AID 1899;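 active = inhibition above the mean of all tested compounds plus 3 SD, set per screening campaign, cut at about 45% in these data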
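Material: Tagged HCV core106 pair (GST and Flag) | Amount: GST-core106 13.5 nM, Flag-core106 17 nM | Medium: KF-containing HEPES buffer, pH 7.45, DTT, CHAPS, BSA | Reagent: Eu donor and XL665 acceptor anti-tag antibodies | Schedule: 4 h at 22.5 °C | Technique: Time-resolved FRET, ex 340 nm, em 617 and 671 nm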
UBC9 SUMO inh: inhibitors of human SUMOylation (UBC9). HTRF SUMOylation assay, SAE1/SAE2 + UBC9, in vitro. 290,000 compounds, 0.36% hits. AID 2006. inhibition, % at 35 µM; in the data active = inhibition above about 50%, passing the limit was not always enough
Target sequence (P63279 whole entry, looked up): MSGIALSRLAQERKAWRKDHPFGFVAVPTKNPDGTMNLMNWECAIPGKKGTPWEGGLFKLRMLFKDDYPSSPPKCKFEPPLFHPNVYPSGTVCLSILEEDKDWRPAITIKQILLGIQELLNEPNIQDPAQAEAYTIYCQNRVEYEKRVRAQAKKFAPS
eIF4E-4G inh: inhibitors of eIF4E and eIF4G interaction in translation initiation; P63073+Q04637; TR-FRET eIF4E-eIF4GI(517-606) binding, 2 h; inhibition, % at 21.7 µM; 220,000 compounds, 0.37% hits; AID 782;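 active = inhibition above about 30%, limit read from the data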;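 note: 0% = full FRET control wells and 100% = background wells lacking eIF4GI fragment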
PABP polyA inh: blocks human PABP binding to poly(A) RNA. AID 2014. 290,000 compounds, 1% hits. fluorescence polarization. calls only at 35 µM. P11940;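 note: calls also rest on retests at 20 µM and on dose response follow-up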
eIF4H FP inh: inhibitors of RNA binding by human eIF4H; Q15056; eIF4H fluorescence polarization binding assay; inhibition, % at 35 µM; 290,000 compounds, 0.94% hits; AID 2012;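 note: calls also rest on retests at 20 µM and on dose response follow-up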
PABP1 MLLE inh: inhibitors of microRNA-mediated deadenylation, human PABP1 MLLE binding | P11940 | GST-MLLE / FITC-PAM2 fluorescence polarization | inhibition, % at 20 µM | 360,000 compounds, 0.36% hits; in the data active = inhibition above about 35%, passing the limit was not always enough;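 note: plate controls were DMSO wells with GST-MLLE for no effect and wells lacking GST-MLLE protein for full effect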
* = called active by the depositor; i = inactive; x = not tested or not shown; + = active, no number; [ ] = dose if it differs, or a comment. Rows were chosen to be rich in hits. Some 1.8% of all compounds tested hit in one or more screens of this group. Unless noted, the rule behind the calls is not given here.

SMILES | core dimer inh | UBC9 SUMO inh | eIF4E-4G inh | PABP polyA inh | eIF4H FP inh | PABP1 MLLE inh
Cc1cc(C(=O)N2CCC2(C)C(=O)Nc2cccc3c2CCCC3)nn1C (stereo not drawn) | x | x | x | x | x | -7
CN(Cc1ccccc1)C1CCNCC1 | -5 | 8 | x | i | 18 | 6
O=C1NN(c2ccccc2)C(=O)/C1=C\c1cccc(OC(=O)c2cccs2)c1 | 26 | 14 | 2 | i | 9 | 13
CNC(=O)COC(=O)c1cc(-c2ccco2)nc2ccccc12 | 48* | 63* | 38* | + | 74* | -5
CC(Sc1nc(N)cc(=O)[nH]1)C(=O)Nc1ccc(N2CCOCC2)cc1 (stereo not drawn) | x | x | x | x | x | -13
COc1cc(NC(=O)c2cccs2)c(C(=O)OCC(=O)NCc2ccco2)cc1OC | 5 | 8 | -9 | + | 89* | -24
CC(=O)OCCNc1cc(N2CCN(C)CC2)c2noc3c2c1C(=O)c1ccccc1-3 | x | 0 | -7 | i | -2 | 31
Cn1cc(/C=C(\C#N)C(=O)Nc2ncc(Cc3ccc(Cl)cc3)s2)c2ccccc21 | 7 | 29 | -1 | + | 63* | 12
N#C/C(=C(/O)COC(=O)c1ccc(Cl)c(S(=O)(=O)N2CCOCC2)c1)c1nc2ccccc2[nH]1 | 14 | -8 | 0 | i | 7 | -11
COc1cccc2c(=O)c3cccc(N)c3[nH]c12 | 23 | 47 | 1 | + | 94* | 7
CNC(=O)c1ccsc1NC(=O)c1sc2ccccc2c1Cl | -57 | 25 | 6 | + | 54* | -22
CC1CN(C(=O)COC(=O)CSc2ccc([N+](=O)[O-])cc2)CC(C)O1 (stereo not drawn) | x | x | x | x | x | 39
CCOC(=O)C1=C(c2ccccc2)OC(N)=C(C#N)C1c1ccncc1 (stereo not drawn) | 0 | 9 | -1 | i | 5 | 13
CC(=O)Nc1ccc(NC(=S)NC(=O)/C=C/c2ccco2)cc1 | 10 | 4 | x | i | 74* | 14
CC1=NN(c2ccccc2)C(=O)/C1=C\C=C\c1ccccc1 | 20 | 4 | 1 | i | 2 | 16
Cc1cccc(NS(=O)(=O)c2ccc3[nH]c(=O)oc3c2)c1C | x | x | x | x | x | -7
Cc1nc2[nH]c(=S)[nH]c(=O)c2nc1C | x | x | x | x | x | 42*
COc1ccc(CC(=O)Nc2cccc(-c3nnc(-c4ccccc4)o3)c2)cc1OC | x | 1 | -3 | i | -4 | -5
O=C(O)c1ccc(-n2c(-c3cc(-c4ccco4)[nH]n3)n[nH]c2=S)cc1 | -7 | 37 | 14 | + | 87* | 1
Cc1[nH]n(-c2ccccc2)c(=O)c1C(C[N+](=O)[O-])c1ccccc1Cl (stereo not drawn) | -5 | 22 | 2 | i | 0 | 34
Nc1ccc2oc3ccc(N)cc3c(=O)c2c1 | 4 | 31 | x | + | 79* | 16
O=C(COc1ccc(Cl)cc1Cl)Nc1ccc(C(=O)Nc2ccccc2C(=O)O)cc1 | 2 | 59* | x | i | 10 | -4
COc1ccccc1OCCC(=O)O | 2 | -5 | 1 | + | + | -4
O=C(Cn1ccc(C(F)(F)F)n1)N/N=C/c1ccc(N2CCOCC2)cc1 | -5 | 25 | -1 | i | -8 | 8
COCCN(C(=S)Nc1ccc(OC)cc1)C1CCN(C(C)=O)CC1 | -5 | 12 | 7 | i | -2 | -21
SMILES | core dimer inh | UBC9 SUMO inh | eIF4E-4G inh | PABP polyA inh | eIF4H FP inh | PABP1 MLLE inh
COc1ccc(C2NC3=C(CCC3)C3(C#N)C4(N=C(N)C23C#N)OCCO4)cc1 (stereo not drawn) | -5 | 13 | 0 | + | 72* | -19
CCC(=O)N1CCCC1(C)C(=O)Nc1ccc2scnc2c1 (stereo not drawn) | x | x | x | x | x | 19
CCOc1ccc(S(=O)(=O)N/N=C(\C)C2CCCCC2)cc1 | -6 | -1 | -2 | + | 71* | 8
C#CCn1c(=NC(=O)c2ccc(S(=O)(=O)N3CCc4ccccc4C3)cc2)sc2cc(S(N)(=O)=O)ccc21 | 46 | 3 | 17 | i | 9 | 15
OCC(CO)(CO)NC(=S)Nc1cc(Cl)cc(Cl)c1 | -1 | 10 | 97* | i | 20 | 26
O=C(NC1(C(F)(F)F)NC(=O)N(Cc2ccco2)C1=O)c1cccs1 (stereo not drawn) | 7 | 6 | 0 | + | 92* | 8
CCOC(=O)N=Nc1c(O)n(C)c2ccccc12 | -1 | 1 | 12 | i | -13 | -1
COCCn1cnnc1SCC(=O)c1ccc(S(=O)(=O)N2CCCC2)cc1 | 54* | 21 | -2 | i | -9 | 6
COc1cc(Nc2nc3ccccc3n3nnnc23)cc(OC)c1OC | -16 | 33 | 4 | + | 80* | -30
COC(=O)c1ccc(NC(=O)CCN2C(=O)C3C4CCC(C4)C3C2=O)cc1 (stereo not drawn) | -6 | 15 | x | i | -5 | 2
N#C[C@@H]1[C@@H]2C(=O)N(c3ccc4c(c3)OCCO4)C(=O)[C@@H]2C2c3ccccc3C=CN21 (stereo partly drawn) | 52* | 23 | 1 | i | 40 | x
CN(CC(=O)Nc1ccccc1Cl)CC(=O)Nc1cccc2ccccc12 | x | x | x | x | x | 12
O=C(Cc1n[nH]c(=O)c2ccccc12)NCc1ccccc1 | -1 | 3 | 2 | i | -1 | -11
Cc1cc(C(=O)O)ccc1-n1c(C)cc(/C=C(/C#N)C(=O)Nc2ccccc2)c1C | 14 | 32 | 5 | + | 63* | 4
CC(C)N1CCN(Cc2ccc(Sc3nncn3C)o2)CC1CCO (stereo not drawn) | -2 | 25 | 94* | i | 12 | 5
Cc1ccc(S(=O)(=O)NN=CC=CC=NNS(=O)(=O)c2ccc(C)cc2)cc1 | x | x | x | x | x | 10
Cc1[nH]c2ccccc2c1/C=C(\C#N)C(=O)NC(C)c1ccccc1 (stereo not drawn) | 0 | 13 | 8 | + | -10 | -121
O=C(CN1CCCC1c1cccs1)N1CCN(S(=O)(=O)c2cccc(F)c2)CC1 (stereo not drawn) | x | x | x | x | x | -17
CCOc1ccc(NC(=O)c2cn(-c3ccc(OCC)cc3)c(=O)c3cc(OC)c(OC)cc23)cc1 | 17 | -9 | 8 | i | 0 | -8
NS(=O)(=O)c1ccc2c(c1)oc(=O)c1cc(S(N)(=O)=O)ccc12 | -4 | 12 | 0 | i | 8 | 3
O=C(NCc1ccco1)Nc1cccc(-c2ccccc2)c1 | x | x | x | x | x | 3
COCCn1cnc2c1c(=O)n(CC(=O)Nc1cc(C)on1)c(=O)n2Cc1ccccc1 | -6 | 22 | -1 | i | -14 | 3
CCN(CC)CCN=c1c(C)nc(C#N)c(N)n1O | x | x | x | x | x | -2
C/C(=N\NC(=O)Cc1c(C)[nH][nH]c1=O)c1cccc(Br)c1 | 4 | 2 | 97* | i | 2 | -16
Cn1c(=O)c(=O)n(C)c2cc(S(=O)(=O)NCCOc3ccccc3Cl)ccc21 | 3 | 9 | 1 | i | -6 | -8
Cc1ccc(N2C(=O)CC(Sc3ccccc3C(=O)O)C2=O)cc1 (stereo not drawn) | -2 | 17 | 4 | i | 1 | 50*

Screens: PubChem, several laboratories
